Test results published in ChEMBL document CHEMBL4765449, “Synthesis, biological evaluation and toxicity of novel tetrandrine analogues” (Eur J Med Chem, 2020).
The source made the active and inactive calls. The calls are words filed in the database; no cut-off is given here.

Tests used:
HepaRG [1] = assay: Cytotoxicity against human HepaRG cells assessed as reduction in cell viability at 10 uM measured after 24 hrs by Celltiter-blue cell viability assay; type: cell-based
Outline: (§1)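 Differentiated HepaRG cells (Maintenance/Metabolism medium) exposed 24 h to 10 or 20 μM compound; viability by CellTiter-Blue, normalized to vehicle control. Means ± SEM of three independent experiments.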

HepaRG [2] = assay: Cytotoxicity against human HepaRG cells assessed as reduction in cell viability at 20 uM measured after 24 hrs by Celltiter-blue cell viability assay; type: cell-based; outline: as §1
CCRF-CEM [3] = assay: Antiproliferative activity against vincristine-resistant human CEM cells assessed as reduction in cell viability measured after 48 hrs by Celltiter-blue cell viability assay; type: functional, cell-based
Outline: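 VCR-R CEM cells (RPMI 1640, 10% FCS), 0.02 × 10^6 per well, rested 4 h (metabolic activity at this point taken as zero value), then exposed to compounds for 48 h; CellTiter-Blue added 2 h before end, fluorescence at 590 nm. IC50 by nonlinear regression; single-concentration proliferation read at 10 μM.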

CCRF-CEM [4] = assay: Induction of mitochondrial membrane disruption in vincristine-resistant human CEM cells at 5 uM measured after 24 hrs by JC-1 dye based flow cytometric analysis; type: functional, cell-based
Outline: (§2)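 Cells (HepG2 adhered overnight; VCR-R CEM seeded 4 h before) treated with DMSO or 5 μM for 24 h; JC-1 (1 μg/mL) 1 h before harvest, PBS wash, flow cytometry; green shift read as loss of ΔΨm. CCCP (100 μM, 1 h) positive control; elacridar (5 μM) present for CEM staining.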

CEM [5] = assay: Inhibition of P-gp in vincristine-resistant human CEM cells at 0.1 to 1 uM using calcein-AM as substrate preincubated for 30 mins followed by compound washout and subsequent substrate addition measured after 60 mins by flow cytometric analysis; type: cell-based; conditions: dose 0.1-1 µM
HepG2 [6] = assay: Induction of apoptosis in human HepG2 cells assessed as reduction in Bcl-xl expression at 5 uM measured after 24 hrs by Western blot analysis; type: functional, cell-based
Outline: (§3)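 HepG2, 0.5 × 10^6 per well, adhered overnight, then DMSO or 5 μM compound; RIPA lysates immunoblotted by SDS-PAGE/PVDF with chemiluminescent detection.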

CEM [7] = assay: Inhibition of P-gp in vincristine-resistant human CEM cells assessed as potentiation of vincristine-induced apoptosis 1 uM measured after 48 hrs by propidium iodide staining based flow cytometry; type: cell-based
Outline: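 VCR-R CEM, 0.125 × 10^6 per well, rested 4 h, then incubated 48 h with increasing vincristine with or without 1 μM compound; apoptosis by propidium iodide staining and flow cytometry. Three independent experiments.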

HepG2 [8] = assay: Induction of mitochondrial membrane disruption in human HepG2 cells at 5 uM measured after 24 hrs by JC-1 dye based flow cytometric analysis; type: functional, cell-based; outline: as §2
CEM [9] = assay: Effect on AKT phosphorylation at Ser473 residue in vincristine-resistant human CEM cells at 5 uM measured after 24 hrs by Western blot analysis; type: cell-based
Outline: (§4)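 VCR-R CEM cells, 2 × 10^6 per well, seeded 4 h before 5 μM compound or DMSO for 24 h; RIPA lysis, SDS-PAGE, PVDF blotting, chemiluminescence. Probed for p-Akt (Ser473), total Akt, PARP, Bcl-xL, Mcl-1; stain-free total protein as loading control.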

CCRF-CEM [10] = assay: Effect on Bcl-XL expression in vincristine-resistant human CEM cells at 5 uM measured after 24 hrs by Western blot analysis; type: functional, cell-based; outline: as §4
CCRF-CEM [11] = assay: Effect on P-gp expression in vincristine-resistant human CEM cells at 1 uM measured after 1.5 hrs by immunostaining based flow cytometry; type: functional, cell-based
Outline: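 VCR-R CEM, 2 × 10^4 cells, 1 μM compound 1.5 h at 37 °C; washed in ice-cold 1% BSA/PBS, stained 30 min at 4 °C in dark with FITC anti-human P-gp, isotype control for background; flow cytometry, gMFI normalized to DMSO. Three independent experiments.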

HepG2 [12] = assay: Cytotoxicity against human HepG2 cells overexpressing EGFP-CYP3A4 assessed as reduction in cell viability at 15 uM measured after 24 hrs by propidium iodide staining based flow cytometry; type: functional
Outline: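 HepG2 stably transfected (G418 0.5 mg/mL, four weeks; plasmid confirmed by PCR) with pcDNA3-CYP3A4-EGFP or empty vector, 0.1 × 10^6 per well, adhered overnight; 15 μM compound 24 h. Propidium iodide staining and flow cytometry; specific cell death relative to control. Three independent experiments.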

HepG2 [13] = assay: Induction of apoptosis in human HepG2 cells assessed as reduction in Mcl-1 expression at 5 uM measured after 24 hrs by Western blot analysis; type: functional, cell-based; outline: as §3
HepG2 [14] = assay: Induction of apoptosis in human HepG2 cells assessed as increase in PARP cleavage at 5 uM measured after 24 hrs by Western blot analysis; type: functional, cell-based; outline: as §3
CCRF-CEM [15] = assay: Effect on MCL1 expression in vincristine-resistant human CEM cells at 5 uM measured after 24 hrs by Western blot analysis; type: functional, cell-based; outline: as §4
HepG2 [16] = assay: Inhibition of AKT phosphorylation at Ser473 residue in human HepG2 cells at 5 uM measured after 24 hrs by Western blot analysis; type: cell-based; outline: as §3
CCRF-CEM [17] = assay: Induction of apoptosis in vincristine-resistant human CEM cells assessed as increase in PARP cleavage at 5 uM measured after 24 hrs by Western blot analysis; type: functional, cell-based; outline: as §4

IC50 (CCRF-CEM [3]) [µM] | Structure (SMILES) | Activity (HepaRG [1]) | Activity (HepaRG [2]) | Activity (CCRF-CEM [4]) | inhibition (CEM [5]) | Activity (HepG2 [6]) | inhibition (CEM [7]) | Activity (HepG2 [8]) | Activity (CEM [9]) | Activity (CCRF-CEM [10]) | Activity (CCRF-CEM [11]) | Activity (HepG2 [12]) | Activity (HepG2 [13]) | Activity (HepG2 [14]) | Activity (CCRF-CEM [15]) | inhibition (HepG2 [16]) | Activity (CCRF-CEM [17])
4.8 | COc1cc2c3cc1Oc1c(OC)c(OC)cc4c1C(Cc1ccc(Cl)c(c1)Oc1ccc(cc1)CC3N(C)CC2)N(C)CC4 (mixture of isomers) | Toxic | Toxic |  |  |  |  |  |  |  |  |  |  |  |  |  | 
 | COc1cc2c3cc1Oc1c(OC)c(OC)cc4c1C(Cc1cc(cs1)Oc1ccc(cc1)CC3N(C)CC2)N(C)CC4 (racemic; form 1) |  |  | Active | Active | Active | Active | inactive | inactive | inactive | inactive | Active | Active | inactive | inactive | Active | 
 | COc1cc2c3cc1Oc1c(OC)c(OC)cc4c1C(Cc1ccc(OC(F)(F)F)c(c1)Oc1ccc(cc1)CC3N(C)CC2)N(C)CC4 (racemic; form 2) |  |  | Active | Active |  | Active | inactive | inactive | inactive | inactive | Active |  | inactive | inactive | Active | Active
